Measurements taken from ChEMBL document CHEMBL1128485, “(E)-4-(2-[[3-(indol-5-yl)-1-oxo-2-butenyl]amino]phenoxy)butyric acid derivatives: a new class of steroid 5 alpha-reductase inhibitors in the rat prostate. 1” (J Med Chem, 1995).

biological target: Steroid 5-alpha-reductase (Rattus norvegicus) (UniProt P24008+P31214); experiment: (§1) Inhibitory activity against Steroid 5-alpha-reductase in prostates from male rats; format: tissue-based; design: concentration or dose not given beside the values; conditions: Prostate gland; concentration not given here
How it was run: (§2)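 Ventral prostate from male Wistar rats (200–300 g), homogenized in ice-cold 0.32 M sucrose, 1 mM DTT, 20 mM sodium phosphate pH 6.5. Particulate pellet spun at 140000g, stored at –80 °C, used at 1 mg protein. Reaction run in 40 mM phosphate pH 6.5 with 1 mM DTT, 150 µM NADPH and 3 µM [14C]testosterone. Compounds added in ethanol. Incubated 37 °C, 20 min, extracted with ethyl acetate. [14C]T and DHT measured by TLC radioscan. IC50 given as mean ± SE of three experiments.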

Q: How did the inhibition turn out when CCCC(CCC)n1ccc2cc(/C(C)=C/C(=O)Nc3cccc(OCCCC(=O)O)c3)ccc21 was run?
A: 19%

Q: How did the inhibition turn out when C/C(=C\C(=O)Nc1cc(C)ccc1OCCCC(=O)O)c1ccc2c(ccn2C(c2ccccc2)c2ccccc2)c1 was run?
A: 45%

Q: Which inhibition does the source give for C/C(=C\C(=O)Nc1ccccc1OCCCC(=O)O)c1ccc2c(ccn2C2CCCCC2)c1 here?
A: 48%

Q: For C/C(=C\C(=O)Nc1cc(Cl)ccc1OCCCC(=O)O)c1ccc2c(ccn2C(c2ccccc2)c2ccccc2)c1, which inhibition is on record?
A: 38%

Q: How did the inhibition turn out when CCCC(CCC)n1ccc2cc(/C(C)=C/C(=O)Nc3ccc(OCCCC(=O)O)cc3)ccc21 was run?
A: 28%

Q: How did the inhibition turn out when C/C(=C\C(=O)Nc1ccccc1OCCCC(=O)O)c1ccc2c(ccn2C2c3ccccc3CCc3ccccc32)c1 was run?
A: 31%

Q: Which inhibition does the source give for C/C(=C\C(=O)N(C)c1ccccc1OCCCC(=O)O)c1ccc2c(ccn2C(C)c2ccccc2)c1 (stereo unspecified) here?
A: 8%

Q: How did the inhibition turn out when C/C(=C\C(=O)Nc1cc(F)ccc1OCCCC(=O)O)c1ccc2c(ccn2C(c2ccccc2)c2ccccc2)c1 was run?
A: 52%

Q: For C/C(=C\C(=O)Nc1ccccc1OCCCC(=O)O)c1ccc2c(ccn2C(C)c2ccc3ccccc3c2)c1 (stereo unspecified), which inhibition is on record?
A: 26%

biological target: T1, Steroid 5-alpha-reductase (Rattus norvegicus, UniProt P24008+P31214); experiment: as §1; format: tissue-based, Prostate gland; conditions: not given
T1 sequence (P24008 whole entry): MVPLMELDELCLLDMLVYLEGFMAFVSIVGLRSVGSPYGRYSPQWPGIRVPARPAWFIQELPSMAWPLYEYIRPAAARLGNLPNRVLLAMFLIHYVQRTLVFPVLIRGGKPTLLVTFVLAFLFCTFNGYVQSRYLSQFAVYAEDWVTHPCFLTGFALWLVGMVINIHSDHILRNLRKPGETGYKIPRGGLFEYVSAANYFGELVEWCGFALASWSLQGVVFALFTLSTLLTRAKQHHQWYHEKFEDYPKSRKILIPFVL
T1 sequence (P31214 whole entry): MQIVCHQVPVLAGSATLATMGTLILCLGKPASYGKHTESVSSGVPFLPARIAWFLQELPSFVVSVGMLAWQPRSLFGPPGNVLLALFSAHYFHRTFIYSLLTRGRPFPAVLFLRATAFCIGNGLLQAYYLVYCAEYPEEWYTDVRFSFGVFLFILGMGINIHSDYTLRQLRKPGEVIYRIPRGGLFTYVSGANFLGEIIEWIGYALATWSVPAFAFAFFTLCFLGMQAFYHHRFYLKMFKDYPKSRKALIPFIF
How it was run: as §2, with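 “protein.” for “protein. Reaction run in 40 mM phosphate pH 6.5 with 1 mM DTT, 150 µM NADPH and 3 µM [14C]testosterone.”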

Q: How did the IC50 turn out when C/C(=C\C(=O)Nc1ccccc1OCCCC(=O)O)c1ccc2c(ccn2C(c2ccccc2)c2cccnc2)c1 (stereo unspecified) was run?
A: 47 nM

Q: How did the IC50 turn out when CCCn1ccc2cc(/C(C)=C/C(=O)Nc3ccccc3OCCCC(=O)O)ccc21 was run?
A: 190 nM

Q: C/C(=C\C(=O)Nc1ccc(F)cc1OCCCC(=O)O)c1ccc2c(ccn2C(c2ccccc2)c2ccccc2)c1 was tested. Which IC50 did it give?
A: 3.6 nM

Q: Which IC50 does the source give for CCCCC(C)n1ccc2cc(/C(C)=C/C(=O)Nc3ccccc3OCCCC(=O)O)ccc21 (stereo unspecified) here?
A: 6 nM

Q: Which IC50 does the source give for C/C(=C\C(=O)Nc1ccccc1OCCCC(=O)O)c1ccc2c(ccn2Cc2cccc(C)c2)c1 here?
A: 250 nM

Q: Which IC50 does the source give for C/C(=C\C(=O)Nc1ccccc1OCCCC(=O)O)c1ccc2c(ccn2Cc2ccc(C(C)(C)C)cc2)c1 here?
A: 170 nM

Q: How did the IC50 turn out when CCCCC(c1ccccc1)n1ccc2cc(/C(C)=C/C(=O)Nc3ccccc3OCCCC(=O)O)ccc21 (stereo unspecified) was run?
A: 9.8 nM

Q: Which IC50 does the source give for C/C(=C\C(=O)Nc1ccccc1OCCCC(=O)O)c1ccc2c(ccn2C(C(C)C)C(C)C)c1 here?
A: 14 nM

Q: CCCC(CC)n1ccc2cc(/C(C)=C/C(=O)Nc3ccccc3OCCCC(=O)O)ccc21 (stereo unspecified) was tested. Which IC50 did it give?
A: 9.3 nM

Q: Which IC50 does the source give for CCCCCCn1ccc2cc(/C(C)=C/C(=O)Nc3ccccc3OCCCC(=O)O)ccc21 here?
A: 77 nM

Q: CCCCC(CC)n1ccc2cc(/C(C)=C/C(=O)Nc3ccccc3OCCCC(=O)O)ccc21 (stereo unspecified) was tested. Which IC50 did it give?
A: 7.1 nM

Q: How did the IC50 turn out when CCCCCn1ccc2cc(/C(C)=C/C(=O)Nc3ccccc3OCCCC(=O)O)ccc21 was run?
A: 23 nM

Q: C/C(=C\C(=O)Nc1ccccc1OCCCC(=O)O)c1ccc2c(ccn2C)c1 was tested. Which IC50 did it give?
A: 780 nM

Q: For C/C(=C\C(=O)Nc1ccccc1OCCCC(=O)O)c1ccc2c(ccn2C(C)c2ccccc2)c1 (stereo unspecified), which IC50 is on record?
A: 19 nM

Q: With C/C(=C\C(=O)Nc1ccccc1OCCCC(=O)O)c1ccc2c(ccn2Cc2ccc(C(F)(F)F)cc2)c1 as the molecule, how does the IC50 read?
A: 300 nM

Q: C/C(=C\C(=O)Nc1ccccc1OCCCC(=O)O)c1ccc2c(ccn2C(c2ccccc2)c2ccccc2)c1 was tested. Which IC50 did it give?
A: 5.6 nM

Q: Which IC50 does the source give for C/C(=C\C(=O)Nc1ccccc1OCCCC(=O)O)c1ccc2c(ccn2CC(C)C)c1 here?
A: 160 nM

Q: Which IC50 does the source give for CCCC(C)n1ccc2cc(/C(C)=C/C(=O)Nc3ccccc3OCCCC(=O)O)ccc21 (stereo unspecified) here?
A: 7.8 nM

Q: Which IC50 does the source give for C/C(=C\C(=O)Nc1ccc(C)cc1OCCCC(=O)O)c1ccc2c(ccn2C(c2ccccc2)c2ccccc2)c1 here?
A: 14 nM

Q: With CCCCC(CCCC)n1ccc2cc(/C(C)=C/C(=O)Nc3ccccc3OCCCC(=O)O)ccc21 as the molecule, how does the IC50 read?
A: 21 nM

Q: COc1ccc(C(c2ccc(OC)cc2)n2ccc3cc(/C(C)=C/C(=O)Nc4ccccc4OCCCC(=O)O)ccc32)cc1 was tested. Which IC50 did it give?
A: 9.8 nM

Q: With C/C(=C\C(=O)Nc1cccc(F)c1OCCCC(=O)O)c1ccc2c(ccn2C(c2ccccc2)c2ccccc2)c1 as the molecule, how does the IC50 read?
A: 15 nM

Q: C/C(=C\C(=O)Nc1ccccc1OCCCC(=O)O)c1ccc2c(ccn2C(c2ccccc2)C(C)C)c1 (stereo unspecified) was tested. Which IC50 did it give?
A: 25 nM

Q: Which IC50 does the source give for C/C(=C\C(=O)Nc1ccccc1OCCCC(=O)O)c1ccc2c(ccn2CC(C)(C)C)c1.Cc1ccccc1 here?
A: 84 nM

Q: For CCCCCC(c1ccccc1)n1ccc2cc(/C(C)=C/C(=O)Nc3ccccc3OCCCC(=O)O)ccc21 (stereo unspecified), which IC50 is on record?
A: 25 nM

Q: Which IC50 does the source give for CCCCn1ccc2cc(/C(C)=C/C(=O)Nc3ccccc3OCCCC(=O)O)ccc21 here?
A: 43 nM

Q: With CC(C)=CCn1ccc2cc(/C(C)=C/C(=O)Nc3ccccc3OCCCC(=O)O)ccc21 as the molecule, how does the IC50 read?
A: 120 nM

Q: C/C(=C\C(=O)Nc1ccccc1OCCCC(=O)O)c1ccc2c(ccn2C(c2ccc(C)cc2)c2ccc(C)cc2)c1 was tested. Which IC50 did it give?
A: 8.8 nM

Q: How did the IC50 turn out when COc1ccc(Cn2ccc3cc(/C(C)=C/C(=O)Nc4ccccc4OCCCC(=O)O)ccc32)cc1 was run?
A: 480 nM

Q: Which IC50 does the source give for C/C(=C\C(=O)Nc1ccccc1OCCCC(=O)O)c1ccc2c(ccn2C(c2ccccc2C)c2ccccc2C)c1 here?
A: 19 nM

Q: CCC(C)n1ccc2cc(/C(C)=C/C(=O)Nc3ccccc3OCCCC(=O)O)ccc21 (stereo unspecified) was tested. Which IC50 did it give?
A: 67 nM

Q: Which IC50 does the source give for C/C(=C\C(=O)Nc1ccccc1OCCCC(=O)O)c1ccc2c(ccn2C(c2ccccc2)c2ccc(C(F)(F)F)cc2)c1 (stereo unspecified) here?
A: 8.1 nM

Q: C/C(=C\C(=O)Nc1ccccc1SCCCC(=O)O)c1ccc2c(ccn2C(c2ccccc2)c2ccccc2)c1 was tested. Which IC50 did it give?
A: 39 nM

Q: CCCCCCCn1ccc2cc(/C(C)=C/C(=O)Nc3ccccc3OCCCC(=O)O)ccc21 was tested. Which IC50 did it give?
A: 120 nM

Q: With CCCC(c1ccccc1)n1ccc2cc(/C(C)=C/C(=O)Nc3ccccc3OCCCC(=O)O)ccc21 (stereo unspecified) as the molecule, how does the IC50 read?
A: 9.1 nM

Q: How did the IC50 turn out when C/C(=C\C(=O)Nc1ccccc1OCCCC(=O)O)c1ccc2c(ccn2Cc2ccccc2C)c1 was run?
A: 69 nM

Q: For C/C(=C\C(=O)Nc1ccccc1OCCCC(=O)O)c1ccc2c(ccn2Cc2ccc(F)cc2)c1, which IC50 is on record?
A: 97 nM

Q: How did the IC50 turn out when CCC(c1ccccc1)n1ccc2cc(/C(C)=C/C(=O)Nc3ccccc3OCCCC(=O)O)ccc21 (stereo unspecified) was run?
A: 19 nM

Q: How did the IC50 turn out when C/C(=C\C(=O)Nc1ccccc1OCCCC(=O)O)c1ccc2c(ccn2C(c2ccc(Cl)cc2)c2ccc(Cl)cc2)c1 was run?
A: 25 nM

Q: For C/C(=C\C(=O)Nc1ccccc1OCCCC(=O)O)c1ccc2c(ccn2C(c2ccccc2)c2ccccn2)c1 (stereo unspecified), which IC50 is on record?
A: 37 nM

Q: Which IC50 does the source give for COc1ccc(C(c2ccccc2)n2ccc3cc(/C(C)=C/C(=O)Nc4ccccc4OCCCC(=O)O)ccc32)cc1 (stereo unspecified) here?
A: 8.8 nM

Q: For C/C(=C\C(=O)Nc1ccccc1OCCCC(=O)O)c1ccc2c(ccn2Cc2ccc(C)cc2)c1, which IC50 is on record?
A: 88 nM

Q: C/C(=C\C(=O)Nc1ccccc1OCCCC(=O)O)c1ccc2c(ccn2C(CC(C)C)c2ccccc2)c1 (stereo unspecified) was tested. Which IC50 did it give?
A: 6.3 nM

Q: C/C(=C\C(=O)Nc1ccccc1OCCCC(=O)O)c1ccc2c(ccn2C(c2ccccc2)c2ccncc2)c1 (stereo unspecified) was tested. Which IC50 did it give?
A: 26 nM

Q: With CCCC(C(C)C)n1ccc2cc(/C(C)=C/C(=O)Nc3ccccc3OCCCC(=O)O)ccc21 (stereo unspecified) as the molecule, how does the IC50 read?
A: 7.2 nM

Q: CCCCc1ccc(Cn2ccc3cc(/C(C)=C/C(=O)Nc4ccccc4OCCCC(=O)O)ccc32)cc1 was tested. Which IC50 did it give?
A: 100 nM

Q: Which IC50 does the source give for CCCCCC(CCCCC)n1ccc2cc(/C(C)=C/C(=O)Nc3ccccc3OCCCC(=O)O)ccc21 here?
A: 25 nM
